From ChEMBL document CHEMBL1123124, “New antihistaminic N-heterocyclic 4-piperidinamines. 2. Synthesis and antihistaminic activity of 1-[(4-fluorophenyl)methyl]-N-(4-piperidinyl)-1H-benzimidazol-2-a mines” (1985)

Key:
Rattus norvegicus [1] = assay: Inhibition of mydriatic activity in rat after 2 hr of intraperitoneal administration.; assay type: functional; settings: ip
Cavia porcellus [2] = assay: In vivo histamine induced lethality after 48 hours of iv administration in guinea pig; assay type: functional
Outline: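 Male albino guinea pigs (280–360 g) were dosed orally 3, 24, 48 or 96 h before an iv challenge with histamine dihydrochloride (1.25 mg/kg). Protection was survival at 1 h. Doses rose in 2-fold steps from 0.0025 mg/kg, with at least three doses and 4–6 animals per dose and time point. PD50 with confidence limits was computed by Finney.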

Rattus norvegicus [3] = assay: Inhibition of serotonin skin reaction in rat after 2 hr of subcutaneous administration.; assay type: functional; settings: sc
Rattus norvegicus [4] = assay: Inhibition of histamine skin reaction in rat after 2 hr of subcutaneous administration.; assay type: functional; settings: sc
Cavia porcellus [5] = assay: In vivo histamine induced lethality after 96 hours of iv administration in guinea pig; assay type: functional
Cavia porcellus [6] = assay: In vivo histamine induced lethality after 8 hours of iv administration in guinea pig; assay type: functional
Cavia porcellus [7] = assay: In vivo histamine induced lethality after 24 hours of iv administration in guinea pig; assay type: functional
Cavia porcellus [8] = assay: In vivo histamine induced lethality after 3 hours of iv administration in guinea pig; assay type: functional
Rattus norvegicus [9] = assay: In vivo antihistaminic activity using compound 48/80 induced lethality test after 1 hr of subcutaneous administration in rat; assay type: functional; settings: sc
Outline: (§1)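 Protection was survival for 4 h after challenge. ED50 with confidence limits was calculated by Finney from five rats per dose and at least three doses of a geometric series (0.0025–40 mg/kg). Estimated ED50 used at least two rats per dose.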

Rattus norvegicus [10] = assay: In vivo antihistaminic activity using compound 48/80 induced lethality test in rat after 2 hr of oral administration; assay type: functional; outline: as §1
Rattus norvegicus [11] = assay: In vivo antihistaminic activity using compound 48/80 induced lethality test in rat after 2 hr of subcutaneous administration; assay type: functional; settings: sc; outline: as §1
Rattus norvegicus [12] = assay: Inhibition of serotonin skin reaction in rat after 2 hr of oral administration; assay type: functional
Outline: (§2)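 Test compound or solvent given orally to rats 2 h before four intradermal injections into clipped back: two of 50 μL histamine dihydrochloride (1 mg/mL in saline), two of 50 μL serotonin (2 μg/mL in saline). Then iv 0.5 mL of 0.5% trypan blue. Bluing of skin reactions scored 30 min later.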

Rattus norvegicus [13] = assay: Inhibition of mydriatic activity in rat after 2 hr of oral administration.; assay type: functional
Rattus norvegicus [14] = assay: Inhibition of histamine skin reaction in rat after 2 hr of oral administration; assay type: functional; outline: as §2
Rattus norvegicus [15] = assay: In vivo antihistaminic activity using compound 48/80 induced lethality test in rat after 2 hr( oral administration); assay type: functional; outline: as §1
Rattus norvegicus [16] = assay: Inhibition of histamine skin reaction in rat after 2 hr of oral administration.; assay type: functional; outline: as §2
Rattus norvegicus [17] = assay: Inhibition of serotonin skin reaction in rat after 2 hr of oral administration.; assay type: functional; outline: as §2
Rattus norvegicus [18] = assay: In vivo antihistaminic activity using compound 48/80 induced lethality test in rat after 2 hr of oral administration.; assay type: functional; outline: as §1
Rattus norvegicus [19] = assay: In vivo antihistaminic activity using compound 48/80 induced lethality test in rat after 2 hr of oral administration; C represents estimated ED50 values used whenever possible for comparison of relative potencies; assay type: functional, organism-based
Outline: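 Protection = survival 4 h after challenge. ED50 (dose giving 50% survival) calculated with confidence limits by Finney, five animals per dose, at least three doses from geometric series 0.0025–40.0 mg/kg. Estimated ED50 values based on at least two animals per dose.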

Rattus norvegicus [20] = assay: Inhibition of mydriatic activity in rat after 2 hr of oral administration; assay type: functional
Rattus norvegicus [21] = assay: In vivo antihistaminic activity using compound 48/80 induced lethality test in rat 2 hr after oral administration; assay type: functional; outline: as §1
Rattus norvegicus [22] = assay: Inhibition of mydriatic activity in rat after 2 hr of intraperitoneal administration; assay type: functional; settings: ip

Structure (SMILES)	ED50 (Cavia porcellus [2]) [mg/kg]	ED50 (Rattus norvegicus [3]) [mg/kg]	ED50 (Rattus norvegicus [4]) [mg/kg]	ED50 (Cavia porcellus [5]) [mg/kg]	ED50 (Cavia porcellus [6]) [mg/kg]	ED50 (Cavia porcellus [7]) [mg/kg]	ED50 (Cavia porcellus [8]) [mg/kg]	ED50 (Rattus norvegicus [9]) [mg/kg]	ED50 (Rattus norvegicus [10]) [mg/kg]	ED50 (Rattus norvegicus [13]) [mg/kg]	other results
Oc1ccc(CCN2CCC(Nc3nc4ccccc4n3Cc3ccc(F)cc3)CC2)cc1 [DESMETHEYLASTEMIZOLE]	0.12	≥ 0.63	0.08	0.27	0.08	0.06	0.19	0.16	0.1	–	ED50 (Rattus norvegicus [1]): > 40 mg/kg
CN1CCC(=C2c3ccccc3CCc3cccnc32)CC1 [AZATADINE]	> 2.5	–	–	–	0.06	–	0.014	–	0.48	5.39	ED50 (Rattus norvegicus [11]): 0.049 mg/kg; ED50 (Rattus norvegicus [12]): 18.8 mg/kg; ED50 (Rattus norvegicus [14]): 0.77 mg/kg
Br.OCCN1CCC(Nc2nc3ccccc3n2Cc2ccc(F)cc2)CC1	0.3	> 0.63	0.08	2.15	0.07	0.09	0.04	0.04	0.63	–	ED50 (Rattus norvegicus [1]): > 40 mg/kg
CN1CCC(=C2c3ccccc3C=Cc3ccccc32)CC1 [CYPROHEPTADINE]	–	–	–	–	0.88	> 2.5	0.08	–	–	9.36	ED50 (Rattus norvegicus [15]): 1.13 mg/kg; ED50 (Rattus norvegicus [16]): 0.89 mg/kg; ED50 (Rattus norvegicus [17]): 2.35 mg/kg
Fc1ccc(Cn2c(NC3CCN(CCc4ccccc4)CC3)nc3cc(F)ccc32)cc1	–	–	–	–	–	–	–	1.25	–	–	ED50 (Rattus norvegicus [18]): > 2.5 mg/kg
O=[N+]([O-])c1ccc(CCN2CCC(Nc3nc4ccccc4n3Cc3ccc(F)cc3)CC2)cc1	–	–	–	–	–	–	–	> 2.5	–	–	ED50 (Rattus norvegicus [19]): Estimated ED50 values used whenever possible
Fc1ccc(Cn2c(NC3CCN(CCc4ccccc4)CC3)nc3ccc(F)cc32)cc1	–	–	–	–	–	–	–	1.25	–	–	ED50 (Rattus norvegicus [18]): 0.63 mg/kg
COc1ccc(CN(CCN(C)C)c2ccccn2)cc1 [PYRILAMINE]	–	–	–	–	–	–	–	–	–	–	ED50 (Rattus norvegicus [20]): 56.5 mg/kg; ED50 (Rattus norvegicus [21]): 56.6 mg/kg; ED50 (Rattus norvegicus [16]): > 40 mg/kg; ED50 (Rattus norvegicus [17]): > 40 mg/kg
COc1ccc(CCN2CCC(Nc3nc4ccccc4n3Cc3ccc(F)cc3)CC2)cc1 [ASTEMIZOLE]	0.04	> 2.5	0.15	0.19	0.17	0.07	0.33	0.11	0.11	> 160	ED50 (Rattus norvegicus [12]): 14.2 mg/kg; ED50 (Rattus norvegicus [14]): 0.13 mg/kg; ED50 (Rattus norvegicus [22]): > 40 mg/kg
